Consider 22 compounds from ChEMBL document CHEMBL1129753, “N-terminus urea-substituted chemotactic peptides: new potent agonists and antagonists toward the neutrophil fMLF receptor” (J Med Chem, 1996).

Assay [1] addresses T1, fMet-Leu-Phe receptor (Homo sapiens, UniProt P21462).
T1 sequence (P21462 whole entry): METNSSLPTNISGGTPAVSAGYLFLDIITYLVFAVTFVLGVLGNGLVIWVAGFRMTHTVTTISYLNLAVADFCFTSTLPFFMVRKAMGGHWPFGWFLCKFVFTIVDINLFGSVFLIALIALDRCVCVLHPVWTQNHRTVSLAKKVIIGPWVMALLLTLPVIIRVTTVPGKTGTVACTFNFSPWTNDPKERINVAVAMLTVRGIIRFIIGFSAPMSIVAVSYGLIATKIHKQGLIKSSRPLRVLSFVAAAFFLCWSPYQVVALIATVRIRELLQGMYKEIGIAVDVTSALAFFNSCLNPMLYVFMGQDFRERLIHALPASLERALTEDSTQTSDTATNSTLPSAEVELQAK
The assay can be described thus: Binding affinity towards fMLF receptor using human neutrophils. In outline:
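Competition binding on human neutrophils: the peptide displaces tritiated fMLF from the fMLF receptor. Values are mean ± SE of 2–3 independent experiments.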

Assay [2] has as its target T1, fMet-Leu-Phe receptor. Nature of the assay: Agonistic activity was determined by measuring the ability to induce superoxide production(as measured by reduction of cytochrome C) using human neutrophils; NA= No activity at 30 uM. The format is functional. In outline: (§1)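 Human neutrophils; agonist read-out is superoxide generation induced by the peptide, followed as cytochrome C reduction. Values are mean ± SE of 2–3 independent experiments.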

In assay [3] the target is T1, fMet-Leu-Phe receptor. The assay can be described thus: Antagonistic activity was determined by measuring the ability to inhibit superoxide production (stimulated by fMLF) using human neutrophils. The format is functional. In outline:
(§2)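 Human neutrophils stimulated with fMLF, with the peptide present. Antagonism is the inhibition of fMLF-driven superoxide production, read as cytochrome C reduction. Values are mean ± SE of 2–3 independent experiments.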

The target of assay [4] is T1, fMet-Leu-Phe receptor. Nature of the assay: Agonistic activity was determined by measuring the ability to induce superoxide production(as measured by reduction of cytochrome C) using human neutrophils. The format is functional. In outline:
as §1

Assay [5] in a line: Agonistic activity was determined by measuring the compound's ability to induce superoxide production(as measured by reduction of cytochrome C) using human neutrophils. The class given is functional. In outline:
as §1

For assay [6], the species on record is Homo sapiens. Nature of the assay: Antagonistic activity was determined by measuring the compound's ability to inhibit superoxide production (stimulated by fMLF) using human neutrophils; NA= No activity at 30 uM. The format is functional, organism-based. In outline:
as §2

The species entered for assay [7] is Homo sapiens. Nature of the assay: Agonistic activity was determined by measuring the compound's ability to induce superoxide production(as measured by reduction of cytochrome C) using human neutrophils; NA= No activity at 30 uM. The format is functional, organism-based. In outline: as §1

As to `CC(C)C[C@@H](NC(=O)[C@H](Cc1ccccc1)NC(=O)[C@@H](CC(C)C)NC(=O)[C@H](Cc1ccccc1)NC(=O)Nc1ccccc1)C(=O)N[C@@H](Cc1ccccc1)C(=O)O`, the half-inhibitory concentration (IC50) was found to be 0.05 µM in assay [1] and 0.5 µM in assay [3]. Moreover, in assay [2], the EC50 entry is “Not Active”.

Take `CCCCNC(=O)N[C@@H](CCSC)C(=O)N[C@@H](CC(C)C)C(=O)N[C@@H](Cc1ccccc1)C(=O)O`: the IC50 in assay [1] turned out to be 0.3 µM. In assay [4], this compound registered an EC50 of 0.3 µM.

For the compound `C=C(C)NC(=O)N[C@@H](CCSC)C(=O)N[C@@H](CC(C)C)C(=O)N[C@@H](Cc1ccccc1)C(=O)O`, the IC50 in assay [1] was 0.3 µM. The compound also came in with a concentration for a half-maximal effect (EC50) in assay [5] of 0.4 µM.

Turning to `CCCNC(=O)N[C@@H](CCSC)C(=O)N[C@@H](CC(C)C)C(=O)N[C@@H](Cc1ccccc1)C(=O)O`, the IC50 in assay [1] stood at 2 µM; in assay [3], 3 µM. In addition, the EC50 result in assay [2] is on record as “Not Active”.

Consider `CSCC[C@H](NC(=O)Nc1ccc(C)cc1)C(=O)N[C@@H](CC(C)C)C(=O)N[C@@H](Cc1ccccc1)C(=O)O`, for which the IC50 in assay [1] is 0.002 µM; in assay [6] it was “Not Active”. The EC50 in assay [4] was found to be 0.002 µM.

`CSCC[C@H](NC(=O)Nc1ccc(Cl)cc1)C(=O)N[C@@H](CC(C)C)C(=O)N[C@@H](Cc1ccccc1)C(=O)O`: the IC50 in assay [1] is 0.002 µM; in assay [6], “Not Active”. The compound further returned an EC50 in assay [4] of 0.001 µM.

For `CSCC[C@H](NC(=O)NCC(C)C)C(=O)N[C@@H](CC(C)C)C(=O)N[C@@H](Cc1ccccc1)C(=O)O`, the results for the 50% inhibitory concentration (IC50) in assay [1] and in assay [3] were 1 µM and 4 µM, respectively. Moreover, the concentration giving a half-maximal response (EC50) result in assay [2] is “Not Active”.

With `CC(C)C[C@@H](NC(=O)[C@H](Cc1ccccc1)NC(=O)[C@@H](CC(C)C)NC(=O)[C@H](Cc1ccccc1)NC(=O)NC12CC3CC(CC(C3)C1)C2)C(=O)N[C@@H](Cc1ccccc1)C(=O)O`, the IC50 in assay [1] was found to be 0.02 µM; in assay [3], 0.3 µM. The EC50 result in assay [2] is “Not Active”.

`CSCC[C@H](NC(=O)NC(C)(C)C)C(=O)N[C@@H](CC(C)C)C(=O)N[C@@H](Cc1ccccc1)C(=O)O`: the figures for the IC50 in assay [1] and in assay [3] were 3 µM and 2 µM, respectively. In addition, the EC50 result in assay [2] is reported as “Not Active”.

Turning to `CC(C)C[C@@H](NC(=O)[C@H](Cc1ccccc1)NC(=O)[C@@H](CC(C)C)NC(=O)[C@H](Cc1ccccc1)NC(N)=O)C(=O)N[C@@H](Cc1ccccc1)C(=O)O`, the IC50 in assay [1] was 0.8 µM; in assay [3], 0.1 µM. In assay [7], the half-maximal effective concentration (EC50) entry is listed as “Not Active”.

In the case of `CSCC[C@H](NC(=O)NC12CC3CC(CC(C3)C1)C2)C(=O)N[C@@H](CC(C)C)C(=O)N[C@@H](Cc1ccccc1)C(=O)O`, the half-maximal inhibitory concentration (IC50) worked out at 0.9 µM in assay [1] and 2 µM in assay [3].

Take `CSCC[C@H](NC(=O)Nc1cccc(C)c1)C(=O)N[C@@H](CC(C)C)C(=O)N[C@@H](Cc1ccccc1)C(=O)O`: the IC50 is 0.1 µM in assay [1] and 1.6 µM in assay [3]. Also, the midpoint of the response in assay [4], the EC50, lay at 0.9 µM.

As for `CSCC[C@H](NC(=O)NC(C)C)C(=O)N[C@@H](CC(C)C)C(=O)N[C@@H](Cc1ccccc1)C(=O)O`, the half-inhibitory concentration (IC50) was determined as 2 µM in assay [1] and 5 µM in assay [3].

As to `CC(C)C[C@@H](NC(=O)[C@H](Cc1ccccc1)NC(=O)[C@@H](CC(C)C)NC(=O)[C@H](Cc1ccccc1)NC(=O)NC(C)C)C(=O)N[C@@H](Cc1ccccc1)C(=O)O`, the results for the IC50 in assay [1] and in assay [3] were 0.2 µM and 0.5 µM, respectively. In addition, the EC50 result in assay [2] is “Not Active”.

As for `CNC(=O)N[C@@H](CCSC)C(=O)N[C@@H](CC(C)C)C(=O)N[C@@H](Cc1ccccc1)C(=O)O`, the IC50 amounted to 3 µM in assay [1] and 2 µM in assay [3]. In addition, the EC50 result in assay [2] is on record as “Not Active”.

`CCNC(=O)N[C@@H](CCSC)C(=O)N[C@@H](CC(C)C)C(=O)N[C@@H](Cc1ccccc1)C(=O)O`: the figures for the IC50 in assay [1] and in assay [3] were 1 µM and 3 µM, respectively. Moreover, the half-maximal effective concentration (EC50) result in assay [2] is given as “Not Active”.

In the case of `CSCC[C@H](NC(=O)NCc1ccccc1)C(=O)N[C@@H](CC(C)C)C(=O)N[C@@H](Cc1ccccc1)C(=O)O`, the half-maximal inhibitory concentration (IC50) in assay [1] was found to be 0.8 µM; in assay [3], 0.6 µM.

In the case of `CSCC[C@H](NC(N)=O)C(=O)N[C@@H](CC(C)C)C(=O)N[C@@H](Cc1ccccc1)C(=O)O`, the 50% inhibitory concentration (IC50) in assay [1] is 2 µM. The same compound came in with an EC50 in assay [4] of 3 µM.

In the case of `CCCCNC(=O)N[C@@H](Cc1ccccc1)C(=O)N[C@H](CC(C)C)C(=O)N[C@@H](Cc1ccccc1)C(=O)N[C@H](CC(C)C)C(=O)N[C@@H](Cc1ccccc1)C(=O)O`, the half-maximal inhibitory concentration (IC50) came out at 0.3 µM in assay [1] and 0.6 µM in assay [3]. For the same compound, the concentration giving a half-maximal response (EC50) result in assay [2] was “Not Active”.

In the case of `Cc1cccc(NC(=O)N[C@@H](Cc2ccccc2)C(=O)N[C@H](CC(C)C)C(=O)N[C@@H](Cc2ccccc2)C(=O)N[C@H](CC(C)C)C(=O)N[C@@H](Cc2ccccc2)C(=O)O)c1`, the values for the concentration for half-maximal inhibition (IC50) in assay [1] and in assay [3] were 0.2 µM and 0.02 µM, respectively. Also, the EC50 result in assay [2] is reported as “Not Active”.

Turning to `CSCC[C@H](NC(=O)Nc1ccccc1)C(=O)N[C@@H](CC(C)C)C(=O)N[C@@H](Cc1ccccc1)C(=O)O`, the IC50 was 0.03 µM in assay [1] and “Not Active” in assay [6]. Also, the EC50 in assay [4] was found to be 0.04 µM.

On to `COc1ccc(NC(=O)N[C@@H](CCSC)C(=O)N[C@@H](CC(C)C)C(=O)NC(Cc2ccccc2)C(=O)O)cc1` (stereo not given in full), for which the IC50 was 0.002 µM in assay [1] and “Not Active” in assay [6]. In assay [4], this compound had an EC50 of 0.001 µM.

In general, IC50 refers to the point on the concentration scale where inhibition reaches its midpoint. By EC50 is commonly meant the concentration needed to bring the measured effect to its halfway point. Low readings indicate higher potency in that assay, high ones lower potency in that assay.
